Measured values taken from ChEMBL document CHEMBL5705890, “Antitumor activity of an allosteric inhibitor of centromere-associated protein-E” (Proc Natl Acad Sci U S A, 2010).

Key:
SNB-75 = assay: Anticancer activity against human SNB-75 cells assessed as cell doubling measured for 72 hrs by DAPI staining based analysis; format: functional
HT-1376 = assay: Anticancer activity against human HT-1376 cells assessed as cell doubling measured for 72 hrs by DAPI staining based analysis; format: functional
[1] = system: KATO III stomach cancer cell line; assay: Anticancer activity against human KATO III stomach cancer cell line cells assessed as cell doubling measured for 72 hrs by DAPI staining based analysis; format: functional
SW-403 = assay: Anticancer activity against human SW403 cells assessed as cell growth inhibition measured after 72 hrs by DAPI staining based analysis; format: functional
LS-1034 = assay: Anticancer activity against human LS1034 cells assessed as cell growth inhibition measured after 72 hrs by DAPI staining based analysis; format: functional
BHT-101 = assay: Anticancer activity against human BHT-101 cells assessed as cell growth inhibition measured after 72 hrs by DAPI staining based analysis; format: functional
Summary of the method: (§1)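 Cells were seeded, and DNA content at 24 h after seeding (T0) was read by imaging of fixed, DAPI-stained cells. Cells were then exposed to a range of drug concentrations for a further 72 h (T72) and DNA content was read again. T72 values were normalized to T0, and GI50 was taken from curve fits as the concentration giving 50% growth inhibition relative to T0 and Ymax.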

[2] = molecular target: Centromere-associated protein E (Homo sapiens, UniProt Q02224, I182L/K184T/T183A); assay: Binding affinity to human CENP-E I182L/T183A/K184T mutant assessed as inhibition constant
CWR22R [3] = assay: Anticancer activity against human 22Rv1 cells assessed as cell doubling measured for 72 hrs by DAPI staining based analysis; format: functional
CWR22R [4] = assay: Anticancer activity against human 22Rv1 cells assessed as cell growth inhibition measured after 72 hrs by DAPI staining based analysis; format: functional
Summary of the method: (§2)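 Cells were seeded and, after 24 h, DNA content was read as T0. Cells were then exposed to varying drug concentrations for a further 72 h (T72). Fixed cells were DAPI-stained and DNA content measured by automated imaging. T72 values were normalized to T0. GI50 is the concentration giving 50% growth inhibition between T0 and Ymax, obtained by curve fitting.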

MX1 [5] = assay: Anticancer activity against human MX1 cells assessed as cell doubling measured for 72 hrs by DAPI staining based analysis; format: functional
BFTC-905 = assay: Anticancer activity against human BFTC-905 cells assessed as cell doubling measured for 72 hrs by DAPI staining based analysis; format: functional
NCI-H526 = assay: Anticancer activity against human NCI-H526 cells assessed as cell growth inhibition measured after 72 hrs by DAPI staining based analysis; format: functional
[6] = Anticancer activity against human SCC-13 cells assessed as cell doubling measured for 72 hrs by DAPI staining based analysis; format: functional
COLO 205 [7] = assay: Anticancer activity against human COLO 205 cells assessed as cell doubling measured for 72 hrs by DAPI staining based analysis; format: functional
[8] = molecular target: Centromere-associated protein E (Homo sapiens, UniProt Q02224); assay: Inhibition of microtubule-stimulated ATPase activity of C-terminal 6-his-tagged CENP-E (2 to 340 residues)(unknown origin) expressed in Escherichia coli BL21(DE3) in presence of ATP
Summary of the method: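 Steady-state ATPase of CENP-E motor domain, residues 2–340 with C-terminal 6-His tag, expressed in E. coli BL21(DE3). Run at 1 nM enzyme, 500 μM ATP and 5 μM paclitaxel-stabilized microtubules in PEM25 (25 mM PIPES-K pH 6.8, 2 mM MgCl2, 1 mM EGTA) plus 10 μM paclitaxel. IC50 taken from concentration-response curves.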

COLO 205 [9] = assay: Antitumor activity against human COLO 205 cells in xenograft model assessed as tumor growth delay at 62.5 mg/kg relative to control; format: functional
SR = assay: Anticancer activity against human SR cells assessed as cell growth inhibition measured after 72 hrs by DAPI staining based analysis; format: functional
RPMI-8226 = assay: Anticancer activity against human RPMI-8226 cells assessed as cell doubling measured for 72 hrs by DAPI staining based analysis; format: functional
MCF-10A = assay: Anticancer activity against human MCF-10A cells assessed as cell doubling measured for 72 hrs by DAPI staining based analysis; format: functional
CAL-27 = assay: Anticancer activity against human CAL-27 cells assessed as cell growth inhibition measured after 72 hrs by DAPI staining based analysis; format: functional; summary of the method: as §1
[10] = Anticancer activity against human COLO-704 cells assessed as cell doubling measured for 72 hrs by DAPI staining based analysis; format: functional
A673 = assay: Anticancer activity against human A673 cells assessed as cell growth inhibition measured after 72 hrs by DAPI staining based analysis; format: functional; summary of the method: as §2
SK-N-DZ = assay: Anticancer activity against human SK-N-DZ cells assessed as cell growth inhibition measured after 72 hrs by DAPI staining based analysis; format: functional
NCI-H661 = assay: Anticancer activity against human NCI-H661 cells assessed as cell doubling measured for 72 hrs by DAPI staining based analysis; format: functional
BT-20 = assay: Anticancer activity against human BT-20 cells assessed as cell doubling measured for 72 hrs by DAPI staining based analysis; format: functional
NCI-H2170 = assay: Anticancer activity against human NCI-H2170 cells assessed as cell doubling measured for 72 hrs by DAPI staining based analysis; format: functional
[11] = Anticancer activity against human CML-T1 cells assessed as cell growth inhibition measured after 72 hrs by DAPI staining based analysis; format: functional; summary of the method: as §1
A101D = assay: Anticancer activity against human A101D cells assessed as cell doubling measured for 72 hrs by DAPI staining based analysis; format: functional
SCC-15 = assay: Anticancer activity against human SCC-15 cells assessed as cell growth inhibition measured after 72 hrs by DAPI staining based analysis; format: functional
SNU-16 = assay: Anticancer activity against human SNU-16 cells assessed as cell growth inhibition measured after 72 hrs by DAPI staining based analysis; format: functional
COLO-320-HSR = assay: Anticancer activity against human COLO 320HSR cells assessed as cell doubling measured for 72 hrs by DAPI staining based analysis; format: functional
SW 962 = assay: Anticancer activity against human SW 962 cells assessed as cell doubling measured for 72 hrs by DAPI staining based analysis; format: functional
NCI-H2052 = assay: Anticancer activity against human NCI-H2052 cells assessed as cell growth inhibition measured after 72 hrs by DAPI staining based analysis; format: functional
Detroit 562 = assay: Anticancer activity against human Detroit 562 cells assessed as cell doubling measured for 72 hrs by DAPI staining based analysis; format: functional
SW1088 = assay: Anticancer activity against human SW1088 cells assessed as cell doubling measured for 72 hrs by DAPI staining based analysis; format: functional
KM12 = assay: Anticancer activity against human KM12 cells assessed as cell growth inhibition measured after 72 hrs by DAPI staining based analysis; format: functional
MX1 [12] = assay: Anticancer activity against human MX1 cells assessed as cell growth inhibition measured after 72 hrs by DAPI staining based analysis; format: functional
SW1990 = assay: Anticancer activity against human SW1990 cells assessed as cell doubling measured for 72 hrs by DAPI staining based analysis; format: functional

Centromere-associated protein E (Homo sapiens, UniProt Q02224), sequence (Q02224 whole entry, the tested form may be a part): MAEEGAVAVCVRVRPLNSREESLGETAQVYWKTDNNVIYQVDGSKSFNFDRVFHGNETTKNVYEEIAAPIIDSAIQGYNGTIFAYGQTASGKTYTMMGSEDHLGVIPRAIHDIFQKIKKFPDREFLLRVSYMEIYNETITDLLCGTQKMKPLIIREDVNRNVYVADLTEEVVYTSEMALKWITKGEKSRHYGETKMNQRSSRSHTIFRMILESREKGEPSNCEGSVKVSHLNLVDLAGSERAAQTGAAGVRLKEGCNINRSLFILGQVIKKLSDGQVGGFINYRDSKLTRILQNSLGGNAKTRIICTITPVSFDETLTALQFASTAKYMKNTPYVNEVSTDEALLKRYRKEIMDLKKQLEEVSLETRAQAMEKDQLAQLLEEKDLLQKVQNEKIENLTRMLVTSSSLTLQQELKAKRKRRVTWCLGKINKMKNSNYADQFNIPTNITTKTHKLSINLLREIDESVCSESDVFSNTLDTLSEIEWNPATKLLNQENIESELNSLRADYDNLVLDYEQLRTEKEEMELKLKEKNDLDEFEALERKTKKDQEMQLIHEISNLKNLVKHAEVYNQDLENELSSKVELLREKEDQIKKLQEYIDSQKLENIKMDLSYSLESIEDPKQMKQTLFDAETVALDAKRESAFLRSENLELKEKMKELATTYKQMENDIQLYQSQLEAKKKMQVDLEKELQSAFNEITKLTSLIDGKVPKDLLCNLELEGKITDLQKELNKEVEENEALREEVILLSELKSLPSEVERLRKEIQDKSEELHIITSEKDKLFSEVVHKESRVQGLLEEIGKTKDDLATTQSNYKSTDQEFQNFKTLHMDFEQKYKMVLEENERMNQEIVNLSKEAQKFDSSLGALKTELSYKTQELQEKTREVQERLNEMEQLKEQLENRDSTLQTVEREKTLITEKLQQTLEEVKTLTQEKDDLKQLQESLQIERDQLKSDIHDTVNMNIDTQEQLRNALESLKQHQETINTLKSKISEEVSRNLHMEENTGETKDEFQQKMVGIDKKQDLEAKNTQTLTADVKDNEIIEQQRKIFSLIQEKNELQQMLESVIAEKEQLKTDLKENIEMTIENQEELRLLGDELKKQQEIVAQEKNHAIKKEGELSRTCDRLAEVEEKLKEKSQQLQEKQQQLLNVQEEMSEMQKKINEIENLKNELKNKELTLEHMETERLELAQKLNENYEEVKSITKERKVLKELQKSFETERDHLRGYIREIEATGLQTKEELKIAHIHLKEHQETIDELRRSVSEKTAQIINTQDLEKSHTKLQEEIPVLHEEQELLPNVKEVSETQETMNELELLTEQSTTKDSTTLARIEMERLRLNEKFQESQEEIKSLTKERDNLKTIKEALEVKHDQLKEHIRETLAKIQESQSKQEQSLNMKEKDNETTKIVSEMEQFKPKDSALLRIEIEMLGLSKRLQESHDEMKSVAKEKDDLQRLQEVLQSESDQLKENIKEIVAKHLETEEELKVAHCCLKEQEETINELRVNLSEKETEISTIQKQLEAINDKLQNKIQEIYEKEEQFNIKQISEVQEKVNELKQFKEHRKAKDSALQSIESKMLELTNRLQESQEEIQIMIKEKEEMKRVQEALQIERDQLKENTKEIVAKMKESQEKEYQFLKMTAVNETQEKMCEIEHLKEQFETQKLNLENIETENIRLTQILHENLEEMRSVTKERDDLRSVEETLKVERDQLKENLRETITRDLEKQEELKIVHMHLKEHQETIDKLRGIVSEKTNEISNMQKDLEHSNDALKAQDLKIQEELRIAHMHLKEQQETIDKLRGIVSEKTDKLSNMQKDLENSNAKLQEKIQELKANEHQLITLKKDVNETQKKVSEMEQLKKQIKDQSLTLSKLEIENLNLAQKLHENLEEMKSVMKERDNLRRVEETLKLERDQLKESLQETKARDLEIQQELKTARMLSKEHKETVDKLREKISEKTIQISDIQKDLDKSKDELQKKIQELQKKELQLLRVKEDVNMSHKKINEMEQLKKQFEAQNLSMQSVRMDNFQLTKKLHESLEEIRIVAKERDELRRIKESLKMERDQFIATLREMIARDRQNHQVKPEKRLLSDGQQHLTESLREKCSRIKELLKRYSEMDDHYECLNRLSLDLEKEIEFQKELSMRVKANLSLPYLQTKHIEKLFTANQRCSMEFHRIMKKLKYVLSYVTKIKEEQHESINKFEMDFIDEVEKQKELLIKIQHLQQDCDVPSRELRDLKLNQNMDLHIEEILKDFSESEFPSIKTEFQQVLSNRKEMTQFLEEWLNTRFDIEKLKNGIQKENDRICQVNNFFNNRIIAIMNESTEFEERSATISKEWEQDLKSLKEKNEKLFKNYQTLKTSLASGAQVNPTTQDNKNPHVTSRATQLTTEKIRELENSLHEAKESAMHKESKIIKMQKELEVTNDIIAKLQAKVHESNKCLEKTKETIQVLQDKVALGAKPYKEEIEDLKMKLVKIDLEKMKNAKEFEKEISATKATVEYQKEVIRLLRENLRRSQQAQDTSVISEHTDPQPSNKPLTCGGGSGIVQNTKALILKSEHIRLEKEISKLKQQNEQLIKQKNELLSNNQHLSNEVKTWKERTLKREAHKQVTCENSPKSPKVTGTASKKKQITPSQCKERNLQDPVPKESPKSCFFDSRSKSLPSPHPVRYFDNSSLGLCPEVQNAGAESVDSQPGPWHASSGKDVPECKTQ
Centromere-associated protein E (Homo sapiens, UniProt Q02224, I182L/K184T/T183A), sequence (Q02224 whole entry I182L/T183A/K184T): as the sequence (Q02224 whole entry, the tested form may be a part) above, with I182L, T183A, K184T counted along it

SMILES: CC(C)Oc1ccc(C(=O)N[C@H](CNC(=O)CN(C)C)Cc2ccc(-c3cn4cccc([C@H](C)O)c4n3)cc2)cc1Cl [GSK-923295A]
- Activity (SNB-75): 1.37
- Activity (HT-1376): 1.74
- Activity [1]: 2.02
- GI50 (SW-403): 24 nM
- GI50 (LS-1034): 97 nM
- GI50 (BHT-101): 100 nM
- Ki [2]: 64 nM
- Activity (CWR22R [3]): 2.46
- GI50 (CWR22R [4]): 29 nM
- Activity (MX1 [5]): 2.99
- Activity (BFTC-905): 3.49
- GI50 (NCI-H526): 88 nM
- Activity [6]: 3.39
- Activity (COLO 205 [7]): 3.3
- IC50 [8]: 2.3 nM
- Activity (COLO 205 [9]): 122%
- GI50 (SR): 29 nM
- Activity (RPMI-8226): 1.96
- Activity (MCF-10A): 3.87
- GI50 (CAL-27): 47 nM
- Activity [10]: 2.48
- GI50 (A673): 23 nM
- GI50 (SK-N-DZ): 69 nM
- Activity (NCI-H661): 1.56
- Activity (BT-20): 4.17
- Activity (NCI-H2170): 1.69
- GI50 [11]: 13 nM
- Activity (A101D): 1.36
- GI50 (SCC-15): 63 nM
- GI50 (SNU-16): 18 nM
- Activity (COLO-320-HSR): 3.25
- Activity (SW 962): 2.46
- GI50 (NCI-H2052): 44 nM
- Activity (Detroit 562): 2.52
- Activity (SW1088): 2.55
- GI50 (KM12): 56 nM
- GI50 (MX1 [12]): 30 nM
- Activity (SW1990): 1.88
